Measured values taken from ChEMBL document CHEMBL1154166, “Crystallographic study of a novel subnanomolar inhibitor provides insight on the binding interactions of alkenyldiarylmethanes with human immunodeficiency virus-1 reverse transcriptase” (J Med Chem, 2009).

Columns and labels:
[1] = test system: Human immunodeficiency virus 2; assay: Antiviral activity against HIV2 ROD infected in human MT4 cells assessed as inhibition of virus-induced cytopathic effect by MTT assay; type: functional, organism-based
Method in brief: (§1)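 Infected MT-4 cells (HIV-1 IIIB or HIV-2 ROD), protection from viral cytopathic effect read by MTT assay; EC50 = concentration giving 50% inhibition of cytopathic effect. CC50 from mock-infected MT-4 cells.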

MT4 = assay: (§2) Cytotoxicity against human MT4 cells; type: cell-based; details: mt4
Method in brief: (§3)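 Mock-infected MT-4 cells, handled alongside the MTT antiviral assay run with HIV-1 IIIB and HIV-2 ROD. CC50 is the concentration causing death of 50% of cells.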

Plasma = assay: (§4) Stability in rat plasma; type: ADME, cell-free
Method in brief: (§5)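 Compound incubated in reconstituted rat plasma with 1,1-diphenylethylene internal standard; remaining compound quantified by reversed-phase C18 HPLC, 8:2 acetonitrile-water, column at room temperature; half-life per replicate from regression of concentration versus time, averaged over two replicates.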

[2] = test system: Human immunodeficiency virus 1; assay: Antiviral activity against NNRTI-resistant HIV1 NL4-3 with reverse transcriptase Y181C mutation infected in human CEM-SS cells assessed as inhibition of virus-induced cytopathic effect by XTT assay; type: functional, organism-based; details: Human immunodeficiency virus 1, NL4-3, CEM-SS
Method in brief: (§6)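 XTT cytoprotection readout in CEM-SS cells infected with HIV-1 RF or with HIV-1 NL4-3 carrying RT K103N or Y181C. EC50 is the concentration giving 50% inhibition of virus-induced cytopathic effect.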

[3] = test system: Human immunodeficiency virus 1; assay: Antiviral activity against HIV1 RF infected in human CEM-SS cells assessed as inhibition of virus-induced cytopathic effect by XTT assay; type: functional, organism-based; details: Human immunodeficiency virus 1, RF; method in brief: as §6
[4] = target: Human immunodeficiency virus type 1 reverse transcriptase (Human immunodeficiency virus 1, UniProt Q72547); assay: Inhibition of HIV1 reverse transcriptase p66/p51 using poly(rC)-oligo)dG) as template
Method in brief: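 Purified recombinant HIV-1 RT p66/51 heterodimer; poly(rC)·oligo(dG) homopolymer template/primer; activity measured as 32P-labeled […] incorporated into nascent DNA across increasing inhibitor concentrations; IC50 derived.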

CEM-SS = assay: (§7) Cytotoxicity against human CEM-SS cells; type: cell-based; details: cem-ss
Method in brief: (§8)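 Mock-infected CEM-SS cells, handled alongside the XTT antiviral assay. CC50 is the concentration causing death of 50% of cells.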

[5] = test system: Human immunodeficiency virus 1; assay: Antiviral activity against NNRTI-resistant HIV1 NL4-3 with reverse transcriptase K103N mutation infected in human CEM-SS cells assessed as inhibition of virus-induced cytopathic effect by XTT assay; type: functional, organism-based; details: Human immunodeficiency virus 1, NL4-3, CEM-SS; method in brief: as §6
[6] = test system: Human immunodeficiency virus 1; assay: Antiviral activity against HIV1 3B infected in human MT4 cells assessed as inhibition of virus-induced cytopathic effect by MTT assay; type: functional, organism-based; details: Human immunodeficiency virus 1, 3B; method in brief: as §1
[7] = as §2; type: cell-based; details: MT4 cells; method in brief: as §3
[8] = as §4; type: ADME, cell-free; method in brief: as §5
[9] = as §7; type: cell-based; details: CEM-SS cells; method in brief: as §8

half-life [8]	Compound	EC50 [1]	CC50 (MT4)	t1/2 (Plasma)	EC50 [2]	EC50 [3]	IC50 [4]	CC50 (CEM-SS)	EC50 [5]	EC50 [6]	CC50 [7]	CC50 [9]
	COC(=O)CCC/C=C(\c1cc(C)c(OC)c(C(=O)OC)c1)c1cc(C)c2oc(=O)n(C)c2c1	Not Active										
	COc1c(C)cc(/C(=C\CCCc2nnc(C)o2)c2cc(C)c3oc(=O)n(C)c3c2)cc1C(=O)SC	Not Active	3900 nM	238 min	> 100000 nM	70 nM	< 1 nM	3000 nM	> 100000 nM	180 nM		
12.4 min	COC(=O)CCCC=C(c1cc(C#N)c(OC)c(C(=O)OC)c1)c1cc(C#N)c(OC)c(C(=O)OC)c1	Not Active				700 nM					> 100000 nM	17000 nM
	COC(=O)CCCC=C(c1cc(Br)c(OC)c(C(=O)OC)c1)c1cc(Br)c(OC)c(C(=O)OC)c1	Not Active			6100 nM	100 nM			420 nM			
	Cc1ccnc2c1NC(=O)c1cccnc1N2C1CC1 [NEVIRAPINE]				800 nM				600 nM			
